# From ChEMBL document CHEMBL3400073, “Design, synthesis and biological evaluation of new hybrid anticonvulsants derived from N-benzyl-2-(2,5-dioxopyrrolidin-1-yl)propanamide and 2-(2,5-dioxopyrrolidin-1-yl)butanamide derivatives” (Bioorg Med Chem, 2015)
# Active and inactive are the calls of the source. The rule behind the calls is not given here.
# Key:
# Mus musculus [1] = test: Anticonvulsant activity in intraperitoneally dosed Albino Swiss CD1 mouse after 0.5 hrs by subcutaneous pentylenetetrazole test; type: functional
# How it was run: (§1)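 Male CD-1 mice were dosed ip (0.1 mL/10 g, methylcellulose vehicle), at least four dose groups of 6 mice each. Protection in MES meant no hindlimb tonic extension after a 25 mA, 50 Hz, 0.2 s ear-electrode shock. Protection in scPTZ meant no clonus over 30 min.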
# Mus musculus [2] = test: Neurological toxicity in Albino Swiss CD1 mouse at 100 mg/kg, ip after 2 hrs by rotarod test; type: organism-based; set-up: dose 100 mg/kg, route intraperitoneal; settings: in vivo
# How it was run: (§2)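 Mice were trained on a 2 cm rod for 3 min, with unlimited trials, at least 24 h before testing. Each was then dosed ip at 100 mg/kg and tested at 10 rpm 0.5 h or 2 h later, in groups of 4. Failure to stay on the rod for at least 1 min indicated neurotoxicity.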
# Mus musculus [3] = test: Anticonvulsant activity in intraperitoneally dosed Albino Swiss CD1 mouse assessed as time to peak effect by maximal electroshock test; type: functional
# Mus musculus [4] = test: Anticonvulsant activity in Albino Swiss CD1 mouse at 100 mg/kg, ip after 2 hrs by subcutaneous pentylenetetrazole test; type: functional, organism-based; set-up: dose 100 mg/kg
# How it was run: (§3)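 Male CD-1 mice, 16–26 g, in groups of 4, each mouse used once, were given 100 mg/kg ip (0.1 mL/10 g, methylcellulose vehicle). MES used 25 mA, 500 V, 50 Hz delivered by ear electrodes for 0.2 s, and absence of hindlimb tonic extension counted as protection. In scPTZ, mice without clonic convulsions over 30 min of observation counted as protected. Both tests were run 0.5 h or 2 h after dosing.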
# Mus musculus [5] = test: Anticonvulsant activity in Albino Swiss CD1 mouse at 100 mg/kg, ip after 2 hrs by maximal electroshock test; type: functional, organism-based; set-up: dose 100 mg/kg; how it was run: as §3
# Mus musculus [6] = test: Anticonvulsant activity in intraperitoneally dosed Albino Swiss CD1 mouse after 0.5 hrs by maximal electroshock test; type: functional; how it was run: as §1
# Mus musculus [7] = test: Anticonvulsant activity in intraperitoneally dosed Albino Swiss CD1 mouse assessed as time to peak effect after 2 hrs by subcutaneous pentylenetetrazole test; type: functional
# Mus musculus [8] = test: Neurological toxicity in Albino Swiss CD1 mouse at 100 mg/kg, ip after 0.5 hrs by rotarod test; type: organism-based; set-up: dose 100 mg/kg, route intraperitoneal; settings: in vivo; how it was run: as §2
# Mus musculus [9] = test: Anticonvulsant activity in Albino Swiss CD1 mouse at 100 mg/kg, ip after 0.5 hrs by subcutaneous pentylenetetrazole test; type: functional, organism-based; set-up: dose 100 mg/kg; how it was run: as §3
# Mus musculus [10] = test: Anticonvulsant activity in Albino Swiss CD1 mouse at 100 mg/kg, ip after 0.5 hrs by maximal electroshock test; type: functional, organism-based; set-up: dose 100 mg/kg; how it was run: as §3
# Mus musculus [11] = test: Anticonvulsant activity in intraperitoneally dosed Albino Swiss CD1 mouse by maximal electroshock test; type: functional; settings: Albino Swiss CD1, ip; how it was run: as §1
# [12] = Neurological toxicity in intraperitoneally dosed Albino Swiss CD1 mouse by rotarod test; type: organism-based; settings: in vivo, ip
# How it was run: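 Mice trained on the rotarod were given various ip doses, four groups in all, and tested at 10 rpm. Failure to stay on the rod for at least 1 min indicated neurotoxicity.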
# Mus musculus [13] = species on record: Mus musculus; test: Protective index, ratio of neurotoxic TD50 in Albino Swiss CD1 mouse by rotarod test to anticonvulsant ED50 in Albino Swiss CD1 mouse by maximal electroshock test
# How it was run: (§4)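 The protective index is the rotarod TD50 divided by the MES or scPTZ ED50. Each value came from ip dosing in male CD-1 mice with probit analysis, and the reference drugs were tested under the same conditions.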
# Mus musculus [14] = test: Anticonvulsant activity in intraperitoneally dosed Albino Swiss CD1 mouse by subcutaneous pentylenetetrazole test; type: functional; how it was run: as §1
# Mus musculus [15] = test: Protective index, ratio of neurotoxic TD50 in Albino Swiss CD1 mouse by rotarod test to anticonvulsant ED50 in Albino Swiss CD1 mouse by subcutaneous pentylenetetrazole test; how it was run: as §4
SMILES,MED50 (Mus musculus [1]),Activity (Mus musculus [2]),Time (Mus musculus [3]),Activity (Mus musculus [4]),Activity (Mus musculus [5]),MED50 (Mus musculus [6]),Time (Mus musculus [7]),Activity (Mus musculus [8]),Activity (Mus musculus [9]),Activity (Mus musculus [10]),ED50 (Mus musculus [11]),TD50 [12],Ratio TD50/ED50 (Mus musculus [13]),ED50 (Mus musculus [14]),Ratio TD50/ED50 (Mus musculus [15])
CC(C(=O)NCc1ccccc1)N1C(=O)CCC1=O (racemic),100 mg/kg,Non-toxic,0.5 h,inactive,inactive,100 mg/kg,0.5 h,Non-toxic,–,–,–,–,–,–,–
CC1CC(=O)N(C(C)C(=O)NCc2cccc(C(F)(F)F)c2)C1=O (racemic),–,Non-toxic,–,inactive,inactive,–,–,Non-toxic,inactive,inactive,–,–,–,–,–
CC1CC(=O)N(C(C)C(=O)NCc2ccc(F)cc2)C1=O (racemic),–,Non-toxic,–,inactive,inactive,–,–,Non-toxic,inactive,inactive,–,–,–,–,–
CC1CC(=O)N(C(C)C(=O)NCc2ccccc2C(F)(F)F)C1=O (racemic),–,Non-toxic,–,inactive,inactive,–,–,Non-toxic,inactive,inactive,–,–,–,–,–
CC(C(=O)NCc1ccccc1C(F)(F)F)N1C(=O)CCC1=O (racemic),–,Non-toxic,–,inactive,inactive,–,–,Non-toxic,inactive,inactive,–,–,–,–,–
CC(C(=O)NCC1CCCCC1)N1C(=O)CCC1=O (stereo not drawn),–,Non-toxic,–,inactive,inactive,–,–,Non-toxic,inactive,inactive,–,–,–,–,–
CC1CC(=O)N(C(C)C(=O)NCc2cccc(Cl)c2)C1=O (racemic),–,Non-toxic,0.5 h,inactive,inactive,100 mg/kg,0.5 h,Non-toxic,inactive,–,90.3 mg/kg,247 mg/kg,2.73,–,–
CCC(C(=O)NCc1ccccc1)N1C(=O)CCC1=O (racemic),100 mg/kg,Non-toxic,0.5 h,inactive,inactive,100 mg/kg,0.5 h,Non-toxic,–,–,73.3 mg/kg,312 mg/kg,4.26,90.3 mg/kg,3.46
NC(=O)N1c2ccccc2C=Cc2ccccc21 [CARBAMAZEPINE],–,–,0.5 h,–,–,–,0.5 h,–,–,–,14.2 mg/kg,49.3 mg/kg,3.47,> 100 mg/kg,–
CC(C(=O)NCc1cccc(C(F)(F)F)c1)N1C(=O)CCC1=O (racemic),–,Non-toxic,0.5 h,inactive,inactive,100 mg/kg,0.5 h,Non-toxic,inactive,–,92.4 mg/kg,332 mg/kg,3.59,–,–
CC(C(=O)NCc1cccc(F)c1)N1C(=O)CCC1=O (racemic),–,Non-toxic,0.5 h,inactive,inactive,100 mg/kg,0.5 h,Non-toxic,inactive,–,77.4 mg/kg,> 500 mg/kg,>6.46,–,–
CC1CC(=O)N(C(C)C(=O)NCc2ccccc2)C1=O (racemic),100 mg/kg,Non-toxic,0.5 h,inactive,inactive,100 mg/kg,0.5 h,Non-toxic,–,–,106 mg/kg,355 mg/kg,3.34,78.3 mg/kg,4.54
